Active and inactive are the calls of the source.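 How the source made its calls: active means inhibition of 50% or more of probe labeling of the enzyme band; inactive means inhibition below 50%.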
These compounds were tested against Diacylglycerol lipase-beta (Mus musculus) (UniProt Q91WC9) (assay: blocking of probe labeling on DAGLb – biochemical, gel-based fluorescence, overexpressed mouse, set 2, late-stage follow-up (AID 602299)). Conditions: HEK293T membrane overexpressed mouse DAGLb, gel ABPP fluorescence; at 10 µM; active compounds read high.
Chain of Diacylglycerol lipase-beta (Mus musculus) (Q91WC9 whole entry, looked up): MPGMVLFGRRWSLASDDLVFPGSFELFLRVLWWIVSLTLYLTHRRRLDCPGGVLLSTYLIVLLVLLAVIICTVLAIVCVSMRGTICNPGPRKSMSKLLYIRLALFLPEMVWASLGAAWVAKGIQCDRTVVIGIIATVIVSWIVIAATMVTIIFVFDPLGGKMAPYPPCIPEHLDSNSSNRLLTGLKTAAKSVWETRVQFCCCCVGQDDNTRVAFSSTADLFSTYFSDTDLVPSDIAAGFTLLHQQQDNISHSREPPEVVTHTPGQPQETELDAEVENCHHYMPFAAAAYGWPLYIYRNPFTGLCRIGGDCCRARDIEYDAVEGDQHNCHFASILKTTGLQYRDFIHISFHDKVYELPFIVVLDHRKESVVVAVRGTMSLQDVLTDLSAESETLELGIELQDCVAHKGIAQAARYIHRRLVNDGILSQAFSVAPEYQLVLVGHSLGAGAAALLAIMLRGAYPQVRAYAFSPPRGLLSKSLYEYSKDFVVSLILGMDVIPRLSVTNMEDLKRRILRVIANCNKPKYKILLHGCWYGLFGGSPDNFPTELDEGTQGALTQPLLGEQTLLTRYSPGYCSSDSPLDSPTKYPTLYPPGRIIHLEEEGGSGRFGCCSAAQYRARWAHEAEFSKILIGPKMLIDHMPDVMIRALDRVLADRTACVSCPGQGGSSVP
Procedure, shortened: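 Medium: Dulbecco's phosphate-buffered saline (DPBS) / Material: membrane proteome of HEK293T cells transiently overexpressing mouse DAGLb / Amount: 0.3 mg/mL membrane protein / Doses: single test compound dose of 10 µM / Technique: reducing SDS-PAGE with in-gel fluorescence / Timing: 30 min compound pre-incubation then 30 min probe labeling, 37 °C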
An inhibition of 98% was found for `COc1ccccc1-c1ccc(-c2cn(C(=O)N3CCC(Cc4ccccc4)CC3)nn2)cc1` in this work. An inhibition of 99% was found for `COc1ccccc1-c1ccc(-c2cn(C(=O)N3CCCC(Cc4ccccc4)C3)nn2)cc1` (stereo not drawn) in this work. An inhibition of 59% was found for `O=C(N1CCCCC1CCc1ccccc1)n1cc(-c2ccc(-c3ccccc3)cc2)nn1` (stereo not drawn) in this work. An inhibition of 50% was found for `O=C(N1CCCCC1c1ccccc1)n1cc(-c2ccc(-c3ccccc3)cc2)nn1` (stereo not drawn) in this work. An inhibition of 64% was found for `COc1ccccc1-c1ccc(-c2cn(C(=O)N3CCCCC3c3ccccc3)nn2)cc1` (stereo not drawn) in this work. With `COc1ccc(-c2ccc(-c3cn(C(=O)N4CCCCC4c4ccccc4)nn3)cc2)cc1` (stereo not drawn) the inhibition was 11% (inactive). For `O=C(N1CCCCC1c1ccccc1)n1cc(C(O)(c2ccccc2)c2ccccc2)nn1` (stereo not drawn), the inhibition was 39% (inactive). An inhibition of 69% was found for `COc1ccccc1-c1ccc(-c2cn(C(=O)N3CCCCC3CCc3ccccc3)nn2)cc1` (stereo not drawn) in this work.

— PubChem BioAssay AID602299 (The Scripps Research Institute Molecular Screening Center, 2012)
